ChEMBL document CHEMBL1128257, “Chemically stable N-methyl-4-(alkylthio)cyclophosphamide derivatives as prodrugs of 4-hydroxycyclophosphamide” (J Med Chem, 1995)

How the values were obtained:
[1] = tested on: Mus musculus; experiment: Percentage increased life span against L1210 leukemia cells in mice;(1.08 mmol/kg dosage); format: functional
Summary of the method: (§1)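 CDF1 mice (17–18 g) inoculated with L1210 lymphoid leukaemia cells per NIH protocol 1.100. A single 1.08 mmol/kg dose was given 24 h after inoculation. %ILS = (treated/control − 1) × 100 on survival times, with vehicle-treated mice as controls. Survivors beyond 30 days were counted separately.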

[2] = tested on: RPMI-8226; experiment: cytotoxicity against leukemia subpanel (RPMI-8226); Experiment 1; format: functional; settings: Homo sapiens
Summary of the method: (§2)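 NCI 60 human tumour cell line screen. Compound dissolved in DMSO and tested at five concentrations (10^-4–10^-8 M). Growth followed over time as percent growth, with zero-time population set to zero. Value is log10 GI50, the log molar concentration giving 50% growth inhibition. Experiment 1 and Experiment 2 are separate runs.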

[3] = tested on: DMS-114; experiment: cytotoxicity against small cell lung cancer subpanel (DMS 114); Experiment 1; format: functional; settings: Homo sapiens; summary of the method: as §2
[4] = tested on: DMS-114; experiment: cytotoxicity against small cell lung cancer subpanel (DMS 114); Experiment 2; format: functional; settings: Homo sapiens; summary of the method: as §2
[5] = tested on: MOLT-4; experiment: cytotoxicity against leukemia subpanel (MOLT-4); Experiment 1; format: functional; settings: Homo sapiens; summary of the method: as §2
[6] = tested on: CCRF-CEM; experiment: cytotoxicity against leukemia subpanel (CCRF-CEM); Experiment 1; format: functional; settings: Homo sapiens; summary of the method: as §2
[7] = tested on: SR; experiment: cytotoxicity against leukemia subpanel (SR); Experiment 1; format: functional; settings: Homo sapiens; summary of the method: as §2
[8] = tested on: SR; experiment: cytotoxicity against leukemia subpanel (SR); Experiment 2; format: functional; settings: Homo sapiens; summary of the method: as §2
[9] = tested on: DMS-273; experiment: cytotoxicity against small cell lung cancer subpanel (DMS 273); Experiment 2; format: functional; settings: Homo sapiens; summary of the method: as §2
[10] = MGDH represents the selectivity or relative sensitivity of the tumor cell panel to the drug.; Experiment 1; format: functional
Summary of the method: (§3)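 NCI 60-line screen, DMSO solutions at five concentrations (10^-4–10^-8 M). Log10 GI50 was found per line. MG MID is the calculated mean over all panels. Sensitivity is expressed as the log-scale difference of a line or subpanel from that mean. Experiment 1 and Experiment 2 are separate runs.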

[11] = tested on: HL-60; experiment: cytotoxicity against leukemia subpanel (HL-60 (TB)); Experiment 2; format: functional; settings: Homo sapiens; summary of the method: as §2
[12] = tested on: RPMI-8226; experiment: cytotoxicity against leukemia subpanel (RPMI-8226); Experiment 2; format: functional; settings: Homo sapiens; summary of the method: as §2
[13] = tested on: MOLT-4; experiment: cytotoxicity against leukemia subpanel (MOLT-4); Experiment 2; format: functional; settings: Homo sapiens; summary of the method: as §2
[14] = tested on: DMS-273; experiment: cytotoxicity against small cell lung cancer subpanel (DMS 273); Experiment 1; format: functional; settings: Homo sapiens; summary of the method: as §2
[15] = tested on: K562; experiment: cytotoxicity against leukemia subpanel (K562); Experiment 2; format: functional; settings: Homo sapiens; summary of the method: as §2
[16] = tested on: HL-60; experiment: cytotoxicity against leukemia subpanel (HL-60 (TB)); Experiment 1; format: functional; settings: Homo sapiens; summary of the method: as §2
[17] = tested on: CCRF-CEM; experiment: cytotoxicity against leukemia subpanel (CCRF-CEM); Experiment 2; format: functional; settings: Homo sapiens; summary of the method: as §2
[18] = tested on: K562; experiment: cytotoxicity against leukemia subpanel (K562); Experiment 1; format: functional; settings: Homo sapiens; summary of the method: as §2
[19] = MGDH represents the selectivity or relative sensitivity of the tumor cell panel to the drug.; Experiment 2; format: functional; summary of the method: as §3
[20] = tested on: Mus musculus; experiment: Percentage increased life span against L1210 leukemia cells in mice (1.08 mmol/kg dosage); Toxic; format: toxicity, organism-based; summary of the method: as §1

O=P1(N(CCCl)CCCl)NCCCO1 (stereo unspecified) [CYCLOPHOSPHAMIDE ANHYDROUS]
ILS [1]: >187%

CCN(CC)C(=S)SC1CCOP(=O)(N(CCCl)CCCl)N1C (stereo unspecified)
GI50 [2]: 331 nM
GI50 [3]: 170 nM
GI50 [4]: 209 nM
GI50 [5]: 49 nM
GI50 [6]: 31.6 nM
GI50 [7]: 37.1 nM
GI50 [8]: 389 nM
GI50 [9]: 380 nM
ILS [1]: >92%
MGDH GI50 [10]: 69.72
GI50 [11]: 288 nM
GI50 [12]: 398 nM
GI50 [13]: 69.2 nM
GI50 [14]: 120 nM
GI50 [15]: 87.1 nM
GI50 [16]: 31.6 nM
GI50 [17]: 39.8 nM
GI50 [18]: 52.5 nM
MGDH GI50 [19]: 87.78

CN1C(OO)CCOP1(=O)N(CCCl)CCCl (stereo unspecified)
ILS [20]: Toxic
